# Screening data (PubChem)
# TbHK1 inh = T. brucei hexokinase 1 inhibition; recombinant TbHK1, G6PDH-coupled NADH A340; inhibition, % at 10 µM; hit rate 0.11% among 220,000; AID 1430;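 active = inhibition of 50% or more in the single-dose primary screen; inactive = inhibition below 50%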
# MT stabilizer = microtubule stabilizers in HeLa cells; HeLa tubulin immunostaining HCS, 24 h; share of cells brighter than vehicle mean+2SD; % tubulin-high responders, % at 10 µM; hit rate 0.83% among 200,000;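 active = plate Z-score above 3 for both tubulin-high and condensed-nucleus cell shares, with cell loss under 80%, at 10 µM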;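 also: anti alpha tubulin signal scored within the nucleus-defined area of each cell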
# Autophagy HCS = alters autophagy in cells; MEF GFP-LC3 puncta imaging; test concentration mostly 10 µM; hit rate 0.98% among 190,000; AID 463193; calls only at 10 µM (by protocol);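 active = percentage of spot-positive cells more than 3 SD above its plate mean, without a fluorescence outlier flag or 80% toxicity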;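 also: spot-positive cell cutoff set from DMSO-treated cells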
# Insulin prom up = MIN6 insulin promoter up-regulation; MIN6 insulin promoter-GFP reporter, high-content imaging; hits give high values; z-score at 5 µM; hit rate 0.3% among 190,000;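 active = z-score above 3 at 5 µM with at least 500 cells counted in the well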
# bCat nuc transl = alters nuclear translocation of beta-catenin in HeLa cells; immunofluorescence imaging; nuclear translocation activity, % at 5 µM; hit rate 0.3% among 190,000;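 active = nuclear translocation activity above 50% at 5 µM, with a well cell count of 50 or more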;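 also: per-cell ratio of nuclear to cytoplasmic median beta-catenin stain intensity; plate controls were DMSO negative control for no effect and GSK-3 inhibitor IX positive control for full effect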
#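 Technique: fluorescence imaging of beta-catenin antibody stain plus DAPI / Material: human HeLa cell line / Incubation: compound treatment 24 h, 37°C, 5% CO2 / Read-out basis: % activation of per-cell nuclear versus cytoplasmic median beta-catenin signal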
# * hit, by the source's call; i = inactive; nt = no result given; + = active, no number. Hits are enriched below; roughly 1.9% of the tested compounds scored in any of these assays.
SMILES,TbHK1 inh,MT stabilizer,Autophagy HCS,Insulin prom up,bCat nuc transl
COC(=O)[C@@H](NC(=O)Nc1ccc(OC)cc1)C(C)C,-1,2,i,0.42,-7
CC1CCc2c(sc3ncn(N)c(=N)c23)C1 (configuration not stated),-11,nt,nt,0.4,0
CCOC(=O)c1c(NC(=O)c2ccccc2N(C)S(=O)(=O)c2ccccc2)sc2c1CCCC2,-24,13*,i,-0.24,60*
CCCC1CCC(=C(C#N)C(N)=O)CC1 (configuration not stated),-1,2,i,0.01,nt
O=C(CN1CCN(c2ccc(O)cc2)CC1)Nc1cc([N+](=O)[O-])ccc1Cl,-5,5,+,0.5,-1
O=C(COc1ccccc1)NCC1CCCO1 (configuration not stated),-12,2,i,nt,-1
COc1ccc(Cc2noc(CN(C)CC(O)c3ccccc3)n2)cc1OC (configuration not stated),-1,3,i,-0.1,1
Cc1cc(N/N=C/c2ccc3c(c2)OCO3)nc2ccccc12,-21,nt,nt,-1.7,0
CC1CCN(Cc2c(O)ccc3c(=O)c(-c4nc5ccccc5s4)c(N)oc23)CC1,-46,3,+,-0.42,-1
Cc1ccc([N+](=O)[O-])cc1S(=O)(=O)Nc1ccc(C(=O)N(C)C)cc1,3,2,+,-0.87,4
CCN1C(=O)CC(N2CCN(C(c3ccccc3)c3ccccc3)CC2)C1=O (configuration not stated),4,1,i,1.4,-4
C=CCSc1nccc(-c2nn(-c3ccc(C)cc3)ccc2=O)n1,-20,39*,+,-0.42,33
CC(=O)c1cccc(NC(=O)/C(=C\c2cccnc2)NC(=O)c2ccco2)c1,2,3,i,0.04,-7
CN(C)c1cc(-c2ccc(Cl)cc2Cl)oc(=O)c1Cl,-20,nt,nt,1.6,-1
Cc1cnc(C(=O)Nc2ccc(F)cc2)cn1,-1,2,i,nt,nt
COc1ccc(C(=O)/C=C/C(=O)N(CC(=O)NC2CCCCC2)CC2CCCO2)c(O)c1 (configuration not stated),-2,3,+,-0.36,-1
CC1CCCN(c2ccc([N+](=O)[O-])cc2C(=O)c2ccccc2)C1 (configuration not stated),12,6,i,nt,60*
CCCc1[nH]n(-c2ccc(F)cc2)c(=O)c1C=Nc1cccc(F)c1,-14,17*,i,0.3,36
O=C(O)CCC(=O)Nc1ccc(Oc2ncnc3cc(Cl)ccc23)nc1,-4,nt,nt,0.05,0
O=C(CSc1nnc(-c2cccnc2)n1C1CCCCC1)NC1CCCC1,-5,2,+,nt,2
COc1ccc(/C=C2\C(=O)NCC(=O)N2Cc2ccccc2)cc1,-11,32*,i,0.07,-2
CN(C)C(=O)C1C2NC(=S)N(c3cccc(Cl)c3)C1(C)Oc1ccc(Cl)cc12 (configuration not stated),-7,2,i,3.5*,0
CCOC(=O)c1c(C)[nH]c(C(=O)N/N=C\c2ccccc2Cl)c1C,-1,23*,+,-0.12,49
O=C1OC(/C(=C\Nc2cc(Cl)ccc2O)[N+](=O)[O-])c2ccccc21 (configuration not stated),-11,3,i,0.37,1
CC(=NCCc1c(C)[nH]c2ccc(OC(F)(F)F)cc12)C1=C(O)CC(c2ccccc2)CC1=O (configuration not stated),-4,13*,i,0.84,2
SMILES,TbHK1 inh,MT stabilizer,Autophagy HCS,Insulin prom up,bCat nuc transl
COc1ccc(NS(=O)(=O)c2cccc(NC(=O)c3ccc(Cl)nc3)c2)cc1,9,16*,i,-0.38,1
CCOC(=O)CNC(=O)CNC(=O)c1ccc(OCC(C)C)cc1,-1,4,i,-0.68,-8
O=C(NCc1ccc(N2CCCC2=O)cc1)c1ccc(F)cc1,-3,9.4*,i,-0.37,-2
CCOCCOC(=O)c1[nH]c2c(c1C)C(=O)CC(c1cccs1)C2 (configuration not stated),-4,13,+,nt,63*
CC1CCC2C(=O)N(c3ccccc3OC(=O)c3ccccc3F)C(=O)C2C1 (configuration not stated),3,6,i,-0.2,0
N#CC1=C(N)NC(SCc2ccc(F)cc2)=C(C#N)C12CCCCC2,-2,47*,i,-0.95,nt
CSCCC(NS(=O)(=O)c1ccccc1F)C(=O)NC(C)c1ccccc1 (configuration not stated),-5,6,i,-0.3,-1
CCCC(=O)NC(c1cccs1)c1cc([N+](=O)[O-])c2cccnc2c1O (configuration not stated),5,1,i,0.32,nt
OC(COc1ccc(CNCCc2ccc(C(F)(F)F)cc2)cc1)CN1CCCCC1 (configuration not stated),18,4,+,nt,13
COc1cc(N2CCCC2)c(OC)cc1/C=C(/C#N)c1ccc(F)cc1,-6,3,+,nt,nt
CN(C)CCNc1oc(COc2ccc(-c3ccccc3)cc2)nc1C#N,-1,3,+,-1.2,1
COc1ccc(NC(=S)NC(NC(=O)CCl)C(Cl)(Cl)Cl)c([N+](=O)[O-])c1 (configuration not stated),-9,3,i,-0.22,0
COc1ccc(OC)c(NC(=O)c2nnn(CCc3ccccc3)c2N)c1,-21,5,i,-1.2,nt
CC1(c2ccc(Cl)cc2Cl)OCC(Cn2ccnc2)O1 (configuration not stated),2,36*,i,0.19,2
O=C(/C=C/c1ccco1)N1CCc2ccccc21,-29,2,i,-0.85,-3
CCN1/C(=C\C=C(C(C)=O)C(C)=O)Sc2ccccc21,-6,32,i,7.7*,nt
COc1ccc2[nH]c(C)cc(=O)c2c1,-15,3,i,0.66,1
COc1ccc2nc3sc(C(=O)NCc4cccs4)c(N)c3cc2c1,-3,5,+,0.24,-6
CC(C)N1CCc2c(sc(NC(=O)c3ccc(S(=O)(=O)N4CCc5ccccc54)cc3)c2C(N)=O)C1,-22,5,+,nt,-3
Cc1ccccc1NC(=S)NCCO,-8,3,+,1,-1
Cc1cccc(NCC(=O)N/N=C/c2ccc(Br)cc2)c1,-2,6,i,0.29,4
O=C(CSc1ncnc2sc3c(c12)CCC3)Nc1ccccc1C(=O)O,-4,nt,nt,-0.65,0
Cc1cc(NC(=O)COc2ccccc2)n(-c2ccccc2)n1,-9,4,i,0.84,0
CN(C)C=Nc1ccc2nn(-c3ccccc3)nc2c1,-30,11,i,3.1*,4
O=C(OCC(=O)N1CCCC1)c1ccccc1OCc1ccccc1,6,10,i,nt,-1
O=C1c2[nH]nc(-c3ccccc3O)c2C(c2cccc(Cl)c2)N1Cc1ccco1 (configuration not stated),1,17*,i,0.2,-6
CCn1c2ccccc2c2cc(NC(=O)c3cc(C)on3)ccc21,-9,20*,i,-0.69,-1
CC(=O)NC(c1ccc(Cl)cc1)c1c(O)ccc2ccc(O)cc12 (configuration not stated),6,3,i,11*,0
